Test results from ChEMBL document CHEMBL3091355, “Designing and synthesis of novel antimicrobial heterocyclic analogs of fatty acids” (2013).
In brackets after ≈: the same amount, converted by molar mass.

Key:
Assay type in all cases: functional
[1] = tested on: Candida tropicalis; assay: Antifungal activity against fluconazole, itraconazole-resistant Candida tropicalis clinical isolate after 20 hrs by agar dilution method
Outline: (§1)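 Clinical Candida isolates purified and subcultured on SC, SCC and PDA media before testing. Compounds were dissolved in DMSO as a stock, then diluted into solid PDA medium to final concentrations of 0.0312 to 256.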

[2] = tested on: Candida albicans; assay: Fungicidal activity against Candida albicans by micro dilution method
[3] = tested on: Escherichia coli; assay: Antibacterial activity against Escherichia coli ATCC 25922 after 24 hrs by disc diffusion method
Outline: (§2)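 Disk diffusion on agar; activity measured as the halo zone of inhibition around the disk.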

[4] = tested on: Staphylococcus aureus; assay: Bactericidal activity against Staphylococcus aureus after 18 to 24 hrs; settings: read-out: MBC99.9
Outline: (§3)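 MBC taken as the lowest concentration that killed the bacteria completely.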

[5] = tested on: Nakaseomyces glabratus; assay: Antifungal activity against Candida glabrata after 20 hrs by agar dilution method
[6] = tested on: Klebsiella pneumoniae; assay: Antibacterial activity against Klebsiella pneumoniae clinical isolate after 24 hrs by disc diffusion method
[7] = tested on: Candida dubliniensis; assay: Fungicidal activity against Candida dubliniensis by micro dilution method
[8] = tested on: Candida parapsilosis; assay: Fungicidal activity against Candida parapsilosis by micro dilution method; settings: Lodderomyces parapsilosis
[9] = tested on: Candida albicans; assay: Antifungal activity against Candida albicans clinical isolate after 20 hrs by agar dilution method
[10] = tested on: Candida albicans; assay: Fungicidal activity against fluconazole, itraconazole-resistant Candida albicans clinical isolate by micro dilution method
[11] = tested on: Candida parapsilosis; assay: Antifungal activity against Candida parapsilosis clinical isolate after 20 hrs by agar dilution method; settings: Lodderomyces parapsilosis
[12] = tested on: Escherichia coli; assay: Bactericidal activity against Escherichia coli ATCC 25922 after 18 to 24 hrs; settings: read-out: MBC99.9; outline: as §3
[13] = tested on: Escherichia coli; assay: Antibacterial activity against Escherichia coli ATCC 25922 after 24 hrs by broth micro dilution method; settings: ATCC 25922, 24 h
Outline: (§4)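 MIC by broth microdilution; growth read visually and spectrophotometrically. MIC taken as the lowest concentration giving complete inhibition of bacterial growth.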

[14] = tested on: Candida albicans; assay: Antifungal activity against fluconazole, itraconazole-resistant Candida albicans clinical isolate after 20 hrs by agar dilution method; outline: as §1
[15] = tested on: Pseudomonas aeruginosa; assay: Antibacterial activity against Pseudomonas aeruginosa ATCC 27853 after 24 hrs by disc diffusion method; outline: as §2
[16] = tested on: Nakaseomyces glabratus; assay: Fungicidal activity against Candida glabrata by micro dilution method
[17] = tested on: Candida parapsilosis; assay: Fungicidal activity against Candida parapsilosis clinical isolate by micro dilution method; settings: Lodderomyces parapsilosis
[18] = tested on: Streptococcus pyogenes; assay: Antibacterial activity against Streptococcus pyogenes clinical isolate after 24 hrs by broth micro dilution method
[19] = tested on: Pseudomonas aeruginosa; assay: Antibacterial activity against Pseudomonas aeruginosa ATCC 27853 after 24 hrs by broth micro dilution method; settings: ATCC 27853, 24 h; outline: as §4
[20] = tested on: Candida albicans; assay: Antifungal activity against Candida albicans after 20 hrs by agar dilution method; outline: as §1
[21] = tested on: Candida tropicalis; assay: Antifungal activity against Candida tropicalis clinical isolate after 20 hrs by agar dilution method
[22] = tested on: Candida tropicalis; assay: Fungicidal activity against Candida tropicalis by micro dilution method
[23] = tested on: Klebsiella pneumoniae; assay: Antibacterial activity against Klebsiella pneumoniae clinical isolate after 24 hrs by broth micro dilution method
[24] = tested on: Staphylococcus aureus; assay: Antibacterial activity against Staphylococcus aureus after 24 hrs by broth micro dilution method; outline: as §4
[25] = tested on: Streptococcus pyogenes; assay: Antibacterial activity against Streptococcus pyogenes clinical isolate after 24 hrs by disc diffusion method
[26] = tested on: Pichia kudriavzevii; assay: Fungicidal activity against Candida krusei by micro dilution method
[27] = tested on: Candida tropicalis; assay: Antifungal activity against Candida tropicalis after 20 hrs by agar dilution method
[28] = tested on: Candida parapsilosis; assay: Antifungal activity against Candida parapsilosis after 20 hrs by agar dilution method; settings: Lodderomyces parapsilosis
[29] = tested on: Candida albicans; assay: Fungicidal activity against Candida albicans clinical isolate by micro dilution method
[30] = tested on: Candida tropicalis; assay: Fungicidal activity against Candida tropicalis clinical isolate by micro dilution method
[31] = tested on: Candida dubliniensis; assay: Antifungal activity against Candida dubliniensis after 20 hrs by agar dilution method
[32] = tested on: Streptococcus pyogenes; assay: Bactericidal activity against Streptococcus pyogenes clinical isolate after 18 to 24 hrs; settings: read-out: MBC99.9
[33] = tested on: Klebsiella pneumoniae; assay: Bactericidal activity against Klebsiella pneumoniae clinical isolate after 18 to 24 hrs; settings: read-out: MBC99.9
[34] = tested on: Pseudomonas aeruginosa; assay: Bactericidal activity against Pseudomonas aeruginosa ATCC 27853 after 18 to 24 hrs; settings: read-out: MBC99.9; outline: as §3
[35] = tested on: Pichia kudriavzevii; assay: Antifungal activity against Candida krusei after 20 hrs by agar dilution method
[36] = tested on: Staphylococcus aureus; assay: Antibacterial activity against Staphylococcus aureus after 24 hrs by disc diffusion method; outline: as §2

With `CCCCCC[C@@H](O)CC1C(CCC)=NOC1CCCCCCCC(=O)OC` (stereo partly specified) the MIC90 [1] was greater than 256 µg/mL, the MFC [2] was 256 µg/mL (≈ 644 µM) and the “diameter of the inhibition zone (DIZ)” value [3] was 27.6 mm. The MBC [4] was 50 µg/mL (≈ 126 µM), the MIC90 [5] was 32 µg/mL (≈ 80.5 µM) and the “diameter of the inhibition zone (DIZ)” value [6] was 19.2 mm. The MFC [7] was 256 µg/mL (≈ 644 µM), the MFC [8] was 128 µg/mL (≈ 322 µM) and the MIC90 [9] was 32 µg/mL (≈ 80.5 µM). The MFC [10] was greater than 256 µg/mL, the MIC90 [11] was 128 µg/mL (≈ 322 µM) and the MBC [12] was 50 µg/mL (≈ 126 µM). For the same compound, the MIC [13] was 25 µg/mL (≈ 62.9 µM), the MIC90 [14] was 128 µg/mL (≈ 322 µM) and the “diameter of the inhibition zone (DIZ)” value [15] was 32.5 mm. For the same compound, the MFC [16] was 256 µg/mL (≈ 644 µM), the MFC [17] was greater than 256 µg/mL and the MIC [18] was 25 µg/mL (≈ 62.9 µM). The MIC [19] was 25 µg/mL (≈ 62.9 µM), the MIC90 [20] was 128 µg/mL (≈ 322 µM) and the MIC90 [21] was 64 µg/mL (≈ 161 µM). The MFC [22] was greater than 256 µg/mL, the MIC [23] was 25 µg/mL (≈ 62.9 µM) and the MIC [24] was 25 µg/mL (≈ 62.9 µM). The “diameter of the inhibition zone (DIZ)” value [25] was 23.2 mm, the MFC [26] was 128 µg/mL (≈ 322 µM) and the MIC90 [27] was 64 µg/mL (≈ 161 µM). For the same compound, the MIC90 [28] was 32 µg/mL (≈ 80.5 µM), the MFC [29] was 256 µg/mL (≈ 644 µM) and the MFC [30] was 256 µg/mL (≈ 644 µM). The MIC90 [31] was 32 µg/mL (≈ 80.5 µM), the MBC [32] was 50 µg/mL (≈ 126 µM) and the MBC [33] was 100 µg/mL (≈ 252 µM). The MBC [34] was 50 µg/mL (≈ 126 µM), the MIC90 [35] was 64 µg/mL (≈ 161 µM) and the “diameter of the inhibition zone (DIZ)” value [36] was 22.6 mm.
